In ChEMBL document CHEMBL1158134, “Low-abundance kutznerides from Kutzneria sp. 744” (2006):
Converted amounts (≈) assume the structure as drawn. The source made the active and inactive calls. The rule behind the calls is not given here.

Assays:
Fusarium culmorum = experiment: Antimicrobial activity against Fusarium culmorum at 27 to 28 degC after 72 hrs in dark; assay type: functional
Procedure, shortened: (§1)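 MIC by microtiter bioassay scoring inhibition of spore germination or cell growth. Compounds in MeOH were dried in the wells, then 100 µL of spore or cell suspension (10^4 spores/mL or cells/mL) in appropriate medium was added. The top concentration tested was 230 to 590 µM. Controls were untreated suspension and sterile medium. Growth was scored visually on a 0–3 scale. Run in triplicate, repeated once.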

[1] = tested on: Pectobacterium carotovorum; experiment: Antimicrobial activity against Erwinia carotovora at 27 to 28 degC after 24 hrs in dark; assay type: functional; procedure, shortened: as §1
Drechslera = experiment: Antimicrobial activity against Drechslera sorokiniana at 27 to 28 degC after 48 hrs in dark; assay type: functional; procedure, shortened: as §1
Staphylococcus aureus = experiment: Antimicrobial activity against Staphylococcus aureus at 37 degC after 24 hrs in dark; assay type: functional; procedure, shortened: as §1
Candida albicans = experiment: Antimicrobial activity against Candida albicans up to 590 uM at 37 degC after 24 hrs in dark; assay type: functional, organism-based; procedure, shortened: as §1
Aspergillus fumigatus = experiment: Antimicrobial activity against Aspergillus fumigatus up to 590 uM at 27 to 28 degC after 96 hrs in dark; assay type: functional, organism-based; procedure, shortened: as §1
[2] = tested on: Pseudomonas savastanoi pv. savastanoi; experiment: Antimicrobial activity against Pseudomonas savastanoi pv. savastanoi up to 590 uM at 27 to 28 degC after 24 hrs in dark; assay type: functional, organism-based; procedure, shortened: as §1

SMILES	MIC (Fusarium culmorum) [µM]	MIC [1] [µM]	MIC (Drechslera) [µM]	MIC (Staphylococcus aureus) [µM]	Activity (Candida albicans)	Activity (Aspergillus fumigatus)	Activity [2]
COC[C@@H]1NC(=O)[C@@H]2C[C@@H](Cl)CNN2C(=O)[C@H](C(C)(C)C)OC(=O)[C@@H](C2(C)CC2)NC(=O)[C@@H]2C[C@@]3(O)c4ccc(Cl)c(Cl)c4N[C@H]3N2C(=O)[C@@H]([C@H](O)CC(=O)O)NC1=O [KUTZNERIDE 8]	110 (≈ 97.8 µg/mL)	6 (≈ 5.34 µg/mL)	230 (≈ 205 µg/mL)	6 (≈ 5.34 µg/mL)	–	–	–
COC[C@@H]1NC(=O)[C@@H]2CCCNN2C(=O)[C@H](C(C)(C)C)OC(=O)[C@@H](C2(C)CC2)NC(=O)[C@@H]2C[C@@]3(O)c4ccc(Cl)c(Cl)c4N[C@H]3N2C(=O)[C@@H]([C@@H](O)CC(=O)O)NC1=O [KUTZNERIDE 1]	210 (≈ 179 µg/mL)	60 (≈ 51.3 µg/mL)	230 (≈ 197 µg/mL)	12 (≈ 10.3 µg/mL)	inactive	inactive	inactive
COC[C@@H]1NC(=O)[C@@H]2C[C@@H](Cl)CNN2C(=O)[C@H](C(C)(C)C)OC(=O)[C@@H](C2(C)CC2)NC(=O)[C@@H]2C[C@@]3(O)c4ccc(Cl)c(Cl)c4N[C@H]3N2C(=O)[C@@H]([C@@H](O)CC(=O)O)NC1=O [KUTZNERIDE 2]	70 (≈ 62.2 µg/mL)	6 (≈ 5.34 µg/mL)	110 (≈ 97.8 µg/mL)	6 (≈ 5.34 µg/mL)	inactive	inactive	inactive
COC[C@@H]1NC(=O)[C@@H]2CCCNN2C(=O)[C@H](C(C)(C)C)OC(=O)[C@@H](C2(C)CC2)NC(=O)[C@@H]2C[C@@]3(O)c4ccc(Cl)c(Cl)c4N[C@H]3N2C(=O)[C@@H]([C@H](O)CC(=O)O)NC1=O [KUTZNERIDE 3]	260 (≈ 222 µg/mL)	12 (≈ 10.3 µg/mL)	260 (≈ 222 µg/mL)	9 (≈ 7.69 µg/mL)	inactive	inactive	inactive
COC[C@@H]1NC(=O)[C@@H]2CCCNN2C(=O)[C@H](C(C)C)OC(=O)[C@@H](C2(C)CC2)NC(=O)[C@@H]2C[C@@]3(O)c4ccc(Cl)c(Cl)c4N[C@H]3N2C(=O)[C@@H]([C@H](O)CC(=O)O)NC1=O [KUTZNERIDE 5]	> 240	120 (≈ 101 µg/mL)	> 240	120 (≈ 101 µg/mL)	–	–	–

More lines, main results first:

MIC (Fusarium culmorum) [µM]	MIC [1] [µM]	MIC (Drechslera) [µM]	MIC (Staphylococcus aureus) [µM]	SMILES	Activity (Candida albicans)	Activity (Aspergillus fumigatus)	Activity [2]
> 420	180 (≈ 151 µg/mL)	> 420	120 (≈ 101 µg/mL)	COC[C@@H]1NC(=O)[C@@H]2CCCNN2C(=O)[C@H](C(C)C)OC(=O)[C@@H](C2(C)CC2)NC(=O)[C@@H]2C[C@@]3(O)c4ccc(Cl)c(Cl)c4N[C@H]3N2C(=O)[C@@H]([C@@H](O)CC(=O)O)NC1=O [KUTZNERIDE 7]	–	–	–
> 230	230 (≈ 196 µg/mL)	> 230	60 (≈ 51.2 µg/mL)	COC[C@@H]1NC(=O)[C@@H]2CCC=NN2C(=O)[C@H](C(C)(C)C)OC(=O)[C@@H](C2(C)CC2)NC(=O)[C@@H]2C[C@@]3(O)c4ccc(Cl)c(Cl)c4N[C@H]3N2C(=O)[C@@H]([C@@H](O)CC(=O)O)NC1=O [KUTZNERIDE 9]	–	–	–
–	–	–	17 (≈ 9.89 µg/mL)	CN[C@@H]1[C@H](O[C@H]2[C@H](O[C@H]3[C@H](O)[C@@H](O)[C@H](N=C(N)N)[C@@H](O)[C@@H]3N=C(N)N)O[C@@H](C)[C@]2(O)C=O)O[C@@H](CO)[C@H](O)[C@H]1O [STREPTOMYCIN]	–	–	–
> 230	> 230	> 400	> 230	COC[C@@H]1NC(=O)[C@@H]2C[C@@H](O)C=NN2C(=O)[C@H](C(C)(C)C)OC(=O)[C@@H](C2(C)CC2)NC(=O)[C@@H]2C[C@@]3(O)c4ccc(Cl)c(Cl)c4N[C@H]3N2C(=O)[C@@H]([C@H](O)CC(=O)O)NC1=O [KUTZNERIDE 6]	–	–	–
40 (≈ 37 µg/mL)	–	4 (≈ 3.7 µg/mL)	–	C[C@@H]1[C@H](O)[C@@H](C)/C=C/C=C/C=C/C=C/C=C/C=C/C=C/[C@H](O[C@@H]2O[C@H](C)[C@@H](O)[C@H](N)[C@@H]2O)C[C@@H]2O[C@](O)(C[C@@H](O)C[C@@H](O)[C@H](O)CC[C@@H](O)C[C@@H](O)CC(=O)O[C@H]1C)C[C@H](O)[C@H]2C(=O)O [AMPHOTERICIN B]	–	–	–
> 590	120 (≈ 102 µg/mL)	> 590	140 (≈ 119 µg/mL)	COC[C@@H]1NC(=O)[C@@H]2CCC=NN2C(=O)[C@H](C(C)(C)C)OC(=O)[C@@H](C2(C)CC2)NC(=O)[C@@H]2C[C@@]3(O)c4ccc(Cl)c(Cl)c4N[C@H]3N2C(=O)[C@@H]([C@H](O)CC(=O)O)NC1=O [KUTZNERIDE 4]	inactive	inactive	inactive
